From ChEMBL document CHEMBL2390920, “8-Benzamidochromen-4-one-2-carboxylic acids: potent and selective agonists for the orphan G protein-coupled receptor GPR35” (J Med Chem, 2013)

How the values were obtained:
[1] = molecular target: T1, G-protein coupled receptor 55 (Homo sapiens, UniProt Q9Y2T6); test: Antagonist activity at human GPR55 expressed in CHO cells assessed as inhibition of lysophosphotidylinositol-induced beta-arrestin recruitment at 10 uM preincubated for 30 mins followed by lysophosphotidylinositol induction by beta-galactosidase reporter gene assay relative to control; assay type: functional, cell-based
T1 sequence (Q9Y2T6 whole entry): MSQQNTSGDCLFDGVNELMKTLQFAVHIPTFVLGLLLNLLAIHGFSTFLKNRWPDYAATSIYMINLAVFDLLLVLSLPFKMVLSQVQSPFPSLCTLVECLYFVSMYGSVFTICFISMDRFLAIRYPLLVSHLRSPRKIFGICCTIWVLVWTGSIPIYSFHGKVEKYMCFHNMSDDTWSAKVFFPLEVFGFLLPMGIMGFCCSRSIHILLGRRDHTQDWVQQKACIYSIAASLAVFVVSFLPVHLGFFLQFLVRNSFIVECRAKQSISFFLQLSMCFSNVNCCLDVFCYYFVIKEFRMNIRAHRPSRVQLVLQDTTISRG
Summary of the method: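 Human GPR55 PathHunter CHO cells were preincubated 30 min with compound, then stimulated with LPI (final 1 µM). After 90 min, detection reagent was added and luminescence read 60 min later. Screening was at 10 µM; full concentration-inhibition curves were run for selected compounds to give IC50.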

[2] = molecular target: T1, G-protein coupled receptor 55; test: Agonist activity at human GPR55 expressed in CHO cells assessed as induction of beta-arrestin recruitment at 10 uM after 90 mins by beta-galactosidase reporter gene assay relative to lysophosphotidylinositol; assay type: functional, cell-based
Summary of the method: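 Human GPR55 PathHunter CHO cells, 20000 cells/well seeded the day before, received test compound at 10 µM (final DMSO ≤1%) for 90 min. Detection reagent was then added and luminescence read after 60 min. Signal was normalized to that of 1 µM LPI.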

[3] = molecular target: T2, G-protein coupled receptor 35 (Homo sapiens, UniProt Q9HC97); test: Agonist activity at human GPR35b expressed in CHO cells assessed as induction of beta-arrestin recruitment at 10 uM after 90 mins by beta-galactosidase reporter gene assay relative to zaprinast; assay type: cell-based
T2 sequence (Q9HC97 whole entry): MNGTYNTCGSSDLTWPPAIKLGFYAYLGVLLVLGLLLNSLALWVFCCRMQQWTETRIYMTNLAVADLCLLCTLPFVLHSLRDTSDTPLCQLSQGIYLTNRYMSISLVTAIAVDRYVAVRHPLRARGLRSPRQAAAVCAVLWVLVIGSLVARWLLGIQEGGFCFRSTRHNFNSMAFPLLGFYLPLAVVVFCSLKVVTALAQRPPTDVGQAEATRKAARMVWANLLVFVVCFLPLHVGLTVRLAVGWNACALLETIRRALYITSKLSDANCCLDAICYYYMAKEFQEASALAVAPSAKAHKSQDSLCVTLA
Summary of the method: (§1)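 CHO β-arrestin-EA parental line transfected with human GPR35b, seeded at 20000 cells/well the day before. Compounds in DMSO were diluted 1:10 in medium or PBS (final DMSO ≤1%). After 90 min of incubation, detection reagent was added and luminescence measured 60 min later. Screening was at 10 µM.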

[4] = molecular target: T2, G-protein coupled receptor 35; test: Agonist activity at human GPR35b expressed in CHO cells assessed as induction of beta-arrestin recruitment after 90 mins by beta-galactosidase reporter gene assay; assay type: cell-based; summary of the method: as §1
[5] = molecular target: G protein-coupled receptor GPR35 (Rattus norvegicus) (UniProt Q33BM1); test: Agonist activity at rat GPR35 expressed in CHO cells assessed as induction of beta-arrestin recruitment at 10 uM after 90 mins by beta-galactosidase reporter gene assay relative to zaprinast; assay type: cell-based
G protein-coupled receptor GPR35 (Rattus norvegicus), sequence (Q33BM1 as listed by the source): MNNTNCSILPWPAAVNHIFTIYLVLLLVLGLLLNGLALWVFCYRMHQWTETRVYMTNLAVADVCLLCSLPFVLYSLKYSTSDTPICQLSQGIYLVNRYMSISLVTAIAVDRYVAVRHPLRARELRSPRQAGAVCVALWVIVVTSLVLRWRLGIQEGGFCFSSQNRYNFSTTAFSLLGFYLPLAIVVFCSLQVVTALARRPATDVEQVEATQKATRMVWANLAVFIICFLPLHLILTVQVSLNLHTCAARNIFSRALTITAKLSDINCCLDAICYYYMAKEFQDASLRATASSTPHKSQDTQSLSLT
Summary of the method: (§2)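 Rat GPR35 expressed by transfecting a parental CHO β-arrestin-EA line; cells seeded at 20000/well the day before. Compounds (final DMSO ≤1%) were incubated 90 min, followed by detection reagent and a luminescence read after 60 min.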

[6] = molecular target: G protein-coupled receptor GPR35 (Rattus norvegicus, UniProt Q33BM1); test: Agonist activity at rat GPR35 expressed in CHO cells assessed as induction of beta-arrestin recruitment after 90 mins by beta-galactosidase reporter gene assay; assay type: cell-based; summary of the method: as §2
G protein-coupled receptor GPR35, sequence (Q33BM1 whole entry): as the sequence (Q33BM1 as listed by the source) above

[7] = molecular target: G-protein coupled receptor 35 (Mus musculus) (UniProt Q9ES90); test: Agonist activity at mouse GPR35 expressed in CHO cells assessed as induction of beta-arrestin recruitment at 10 uM after 90 mins by beta-galactosidase reporter gene assay; assay type: cell-based
G-protein coupled receptor 35 (Mus musculus), sequence (Q9ES90 whole entry): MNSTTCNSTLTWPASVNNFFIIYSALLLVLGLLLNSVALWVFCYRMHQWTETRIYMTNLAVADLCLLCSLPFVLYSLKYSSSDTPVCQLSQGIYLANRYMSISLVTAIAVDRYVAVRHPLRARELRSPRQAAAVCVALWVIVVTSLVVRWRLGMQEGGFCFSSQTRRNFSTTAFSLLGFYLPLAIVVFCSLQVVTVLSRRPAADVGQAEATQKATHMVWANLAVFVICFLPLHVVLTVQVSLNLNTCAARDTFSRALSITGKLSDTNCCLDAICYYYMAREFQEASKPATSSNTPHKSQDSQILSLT
Summary of the method: (§3)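 Mouse GPR35 introduced by transfection into a CHO β-arrestin-EA line; 20000 cells/well plated the day prior. After 90 min of compound exposure (final DMSO ≤1%), detection reagent was added and luminescence read after 60 min.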

[8] = molecular target: T2, G-protein coupled receptor 35; test: Agonist activity at human GPR35 expressed in CHO cells assessed as induction of beta-arrestin recruitment at 10 uM after 90 mins by beta-galactosidase reporter gene assay relative to zaprinast; assay type: cell-based
Summary of the method: (§4)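 PathHunter enzyme-fragment complementation in CHO cells stably expressing β-arrestin-EA and tagged human GPR35, seeded at 20000 cells/well the day before. DMSO dilutions were further diluted 1:10 (final DMSO ≤1%). Cells were incubated 90 min, then detection reagent was added and luminescence read after 60 min.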

[9] = molecular target: T2, G-protein coupled receptor 35; test: Agonist activity at human GPR35 expressed in CHO cells assessed as induction of beta-arrestin recruitment after 90 mins by beta-galactosidase reporter gene assay; assay type: cell-based; summary of the method: as §4
[10] = molecular target: G protein-coupled receptor GPR35 (Rattus norvegicus) (UniProt Q33BM1); test: Agonist activity at rat GPR35 expressed in CHO cells assessed as induction of beta-arrestin recruitment at 10 uM after 90 mins by beta-galactosidase reporter gene assay; assay type: cell-based; summary of the method: as §2
[11] = molecular target: G-protein coupled receptor 35 (Mus musculus, UniProt Q9ES90); test: Agonist activity at mouse GPR35 expressed in CHO cells assessed as induction of beta-arrestin recruitment after 90 mins by beta-galactosidase reporter gene assay; assay type: cell-based; summary of the method: as §3
G-protein coupled receptor 35 (Mus musculus, UniProt Q9ES90), sequence (Q9ES90 whole entry): as above

inhibition [1] [%]	Activity [2] [%]	Emax [3] [%]	EC50 [4] [µM]	Emax [5] [%]	EC50 [6] [µM]	Activity [7] [%]	Emax [8] [%]	EC50 [9] [µM]	Activity [10] [%]	EC50 [11] [µM]	SMILES
47	-2	125	0.0286	86	1.83	34	110	0.0168			COc1ccc(C(=O)Nc2cc(Cl)cc3c(=O)cc(C(=O)O)oc23)cc1
26	-1					7	80	0.112	1		CCOC(=O)c1cc(=O)c2cc(F)cc(NC(=O)c3ccc(OC)cc3)c2o1
20	12					26	112	6.97	32		O=C(Nc1cccc2c(=O)cc(C(=O)O)oc12)c1cccc([N+](=O)[O-])c1
46	-8	111	0.699	79	2.08	27	138	0.842			Cc1cccc(C(=O)Nc2cc(Br)cc3c(=O)cc(C(=O)O)oc23)c1
25	10			71	2.75	18	70	5.44			Cc1cccc(C(=O)Nc2cccc3c(=O)cc(C(=O)O)oc23)c1
	1					3	91	24.1	31		CC(=O)Nc1cccc2c(=O)cc(C(=O)O)oc12
40	4			92	2.1	31	102	1.22			Cc1cccc(C(=O)Nc2cc(Cl)cc3c(=O)cc(C(=O)O)oc23)c1
46	9	118	0.128	86	2.05	34	107	0.0599			O=C(Nc1cc(Br)cc2c(=O)cc(C(=O)O)oc12)c1ccc2c(c1)OCO2
26	-11					19	107	8.96	47		O=C(Cc1ccccc1)Nc1cccc2c(=O)cc(C(=O)O)oc12
					8					17	O=C1N/C(=N/c2ccccc2F)S/C1=C\c1ccc(C(=O)O)cc1
23	20			65	2.84	31	115	0.43			O=C(Nc1cc(Cl)cc2c(=O)cc(C(=O)O)oc12)c1ccccc1
16	6					43	104	1.38	43		Cc1ccc(C(=O)Nc2cccc3c(=O)cc(C(=O)O)oc23)cc1
47	16	109	0.0272	62	3.25	29	110	0.0154			O=C(Nc1cc(Br)cc2c(=O)cc(C(=O)O)oc12)c1ccc(Cl)c(Cl)c1
43	10	116	0.0346			12	110	0.0164	32		O=C(O)c1cc(=O)c2cc(Br)cc(NC(=O)c3ccc(Cl)cc3Cl)c2o1
31	-4			89	6.65	15	87	20.2			COC(=O)CC(=O)Nc1cccc2c(=O)cc(C(=O)O)oc12
16	17			79	1.2	38	118	4.2			O=C(O)c1cc(=O)c2cccc(NC(=O)C3CCCCC3)c2o1

Second part, the molecule before the results:

SMILES	inhibition [1] [%]	Activity [2] [%]	Emax [3] [%]	EC50 [4] [µM]	Emax [5] [%]	EC50 [6] [µM]	Activity [7] [%]	Emax [8] [%]	EC50 [9] [µM]	Activity [10] [%]	EC50 [11] [µM]
O=C(Nc1cccc2c(=O)cc(C(=O)O)oc12)c1ccc(Br)cc1	9	8	113	0.678			28	122	0.804	49	
N#Cc1ccc(C(=O)Nc2cc(Br)cc3c(=O)cc(C(=O)O)oc23)cc1	38	0			99	2.26	41	108	0.399		
O=C(Nc1cccc2c(=O)cc(C(=O)O)oc12)c1ccccc1	24	3					13	107	4.91	39	
CCC(=O)Nc1cccc2c(=O)cc(C(=O)O)oc12	16	15					12	119	13.4	30	
O=C(O)c1cc(=O)c2cc(F)cc(NC(=O)c3cccc(Cl)c3Cl)c2o1	40	5	104	0.873	82	3.13		106	0.382		
COc1ccc(C(=O)Nc2cc(F)cc3c(=O)cc(C(=O)O)oc23)cc1	34	7	113	0.143	78	1.76	30	123	0.112		
O=C(O)c1cc(=O)c2cc(F)cc(NC(=O)c3ccc(Cl)cc3Cl)c2o1	18	-8	110	0.0205			24	113	0.017	46	
O=C(O)c1cc(=O)c2cccc([N+](=O)[O-])c2o1	32	-6					4	101	46.3	38	
Nc1cc(Br)cc2c(=O)cc(C(=O)O)oc12	17	4					18	84	12.6	40	
O=C(Nc1cccc2c(=O)cc(C(=O)O)oc12)c1ccc(C(F)(F)F)cc1	5	1					23	81	15.5	38	
CCCOc1ccccc1-c1nc2nn[nH]c2c(=O)[nH]1 [ZAPRINAST]						0.0611					1.6
O=C(Nc1cc(Br)cc2c(=O)cc(C(=O)O)oc12)c1ccccc1	21	23			75	2.75	40	110	0.303		
CCOc1ccc(C(=O)Nc2cc(Br)cc3c(=O)cc(C(=O)O)oc23)cc1	39	-1			74	1.36	36	99	0.634		
O=C(Nc1cc(Br)cc2c(=O)cc(C(=O)O)oc12)c1ccc(Cl)cc1	40	12	130	0.0405			27	115	0.0251	47	
O=C(Nc1cc(Cl)cc2c(=O)cc(C(=O)O)oc12)c1ccc([N+](=O)[O-])cc1	14	8			115	3.14	18	130	1.71		
O=C(Nc1cc(F)cc2c(=O)cc(C(=O)O)oc12)c1ccc(Cl)c(Cl)c1	54	3	136	0.106	80	2.65	37	131	0.117		
